Assay outcomes (PubChem)
Compounds with a hit are over-represented: about 3.5% of the library has one in this group of screens.
MrgX1 antag – antagonists of human MrgX1 receptor, primary screen, HEK293 cells, Fluo-4 calcium flux; Mas-related G-protein coupled receptor member X1 (Homo sapiens), Q96LB2; BAM8-22 antagonism; hits give low values; B-score at 10 µM; hit rate 1.3% among 310,000; AID 588676, 2011;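 active = calcium-response B-score plate-corrected more than 3 library SD below zero, starting fluorescence within 5 deviations, no agonist response on first addition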;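 note: peak minus trough fluorescence over baseline after final BAM8-22 challenge near maximal dose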
Target sequence (Q96LB2 whole entry, looked up): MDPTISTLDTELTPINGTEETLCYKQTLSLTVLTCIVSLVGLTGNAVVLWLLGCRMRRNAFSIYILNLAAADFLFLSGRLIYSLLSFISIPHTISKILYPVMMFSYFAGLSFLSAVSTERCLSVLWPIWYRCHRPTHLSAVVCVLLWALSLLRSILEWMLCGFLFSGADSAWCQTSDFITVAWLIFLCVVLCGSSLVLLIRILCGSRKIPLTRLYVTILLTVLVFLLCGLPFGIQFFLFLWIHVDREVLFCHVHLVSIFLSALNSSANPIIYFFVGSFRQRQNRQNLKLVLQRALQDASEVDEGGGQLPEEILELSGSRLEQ
RGS4 block – RGS4 inhibitors, primary screen, cell-based, HEK293 M3R inducible RGS4, calcium flux; B-score at 10 µM; Fluo-4 calcium flux; hits give high values; triggered by carbachol at its EC20; hit rate 0.45% among 310,000; Regulator of G-protein signaling 4 (Homo sapiens), P49798;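 active = B-score, a plate-corrected calcium signal, over three deviations above library mean, with baseline fluorescence within five deviations of library mean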;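 note: RGS4 expression induced by doxycycline in cells with stable M3 receptor; B-score is computed from the integrated fluorescence ratio over baseline after carbachol; higher B-score means a larger calcium signal and so more RGS4 inhibition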
RGS4 pot – RGS4 potentiators or activators, primary screen, cell-based, HEK293 M3R inducible RGS4, calcium flux; hit rate 0.92% among 310,000; AID 463111, 2010; carbachol calcium flux Fluo4; hits give low values; B-score at 10 µM;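 active = B-score of the integrated calcium signal more than 4 SD below the library mean, with starting fluorescence not abnormally high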;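 note: negative B-score means reduced calcium response which marks RGS4 activation or potentiation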
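Also added: carbachol at ECmax as muscarinic agonist stimulus; Assay system: HEK293 cells with stable M3R and inducible RGS4; Timing: overnight RGS4 induction, 30 min dye load 37 °C, 20 min compound RT; Measured by: Fluo4-AM (2 µM) calcium-flux fluorescence, kinetic read.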
MrgX1 ag – agonists of human MrgX1 receptor, primary screen, HEK293 cells, Fluo-4 calcium flux. Mas-related G-protein coupled receptor member X1 (Homo sapiens), Q96LB2. Fluo-4 calcium fluorescence, agonist mode; hits give high values. B-score at 10 µM. hit rate 0.44% among 310,000. AID 588627, 2011;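 active = calcium response B-score plate-corrected fluorescence ratio at least 3 library SD, with starting fluorescence B-score inside 5 SD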
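times = overnight plating, then 30 min 37 °C plus 30 min room-temperature dye loading | assay system = stable human MrgX1 HEK293 cell line | input = fifteen thousand cells per well | signal = kinetic calcium dye fluorescence, Fluo-4 NW | dosing = compound delivered in addition one of three | read-out = B-scored fluorescence response ratio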
MrgX1 PAM – positive allosteric modulators of MrgX1, primary screen, HEK293 cells, Fluo-4 calcium flux; Mas-related G-protein coupled receptor member X1 (Homo sapiens), Q96LB2; FDSS; hits give high values; B-score at 10 µM; hit rate 0.63% among 310,000;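 active = plate-corrected calcium response at least 3 library SD above typical, normal starting fluorescence, not activating the receptor alone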;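 note: compound read alongside a low EC10 to EC30 dose of BAM8-22 agonist; peak minus trough fluorescence over baseline measured at the second addition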
* hit, by the source's call; i = inactive.

SMILES	MrgX1 antag	RGS4 block	RGS4 pot	MrgX1 ag	MrgX1 PAM
COc1ccc(C(=O)NC2CCSc3ccccc32)cc1F (stereo unspecified)	i	i	i	i	i
CC(C)(C)NC(=S)N/N=C/c1cccnc1	i	i	i	i	i
COc1ccc(C(CNc2ncnc3sc(C)c(C)c23)N(C)C)cc1 (stereo unspecified)	i	i	i	i	i
CN(C)c1ccnc(N(Cc2ccccc2)Cc2ccccc2)c1C#N	i	i	-11*	i	i
COc1ccc(NC(=O)c2csc(C)c2)cc1OC	i	i	i	i	i
NS(=O)(=O)c1ccc(NC(=S)N2CCC(Cc3ccccc3)CC2)cc1	i	i	i	i	i
Cc1cccc2[nH]c(CCNC(=O)C3CCC(=O)N(CCc4cccc(F)c4)C3)nc12 (stereo unspecified)	i	i	i	i	i
O=C(c1ccc(S(=O)(=O)N2CCOCC2)cc1)N1CCN(c2cccc(Cl)c2)CC1	i	i	i	i	i
Cc1cc(C(=O)CN2C(=O)NC(C)(c3cccc(Br)c3)C2=O)c(C)n1Cc1ccco1 (stereo unspecified)	i	i	i	i	i
CCOC(=O)/C(=N/Nc1ccc(C)cc1)S(=O)(=O)c1ccc(Cl)cc1	i	i	-8*	i	i
COc1ccc(C2(CNC(=O)c3ccc(OC)c([N+](=O)[O-])c3)CCCCC2)cc1OC	i	i	i	i	i
Clc1cccc(Cl)c1C1=NOC(c2nnc(-c3ccccc3)o2)C1 (stereo unspecified)	i	i	i	i	i
COc1ccc(C(CNC(=O)c2cccc(S(=O)(=O)NCc3ccccc3)c2)N(C)C)cc1 (stereo unspecified)	i	i	i	i	i
O=C(CCC(=O)c1ccc(Oc2ccccc2)cc1)Nc1ccc(C(=O)O)cc1	i	i	i	i	i
COC(C/C=C\[C@H](O)[C@H](C)OCc1ccccc1)OC	-5.4*	i	i	i	i
OCc1nc2ccccc2n1Cc1c(F)cccc1Cl	i	i	i	i	i
COc1ccc(CCNc2oc(Cc3cccc4ccccc34)nc2C#N)cc1OC	i	i	i	i	i
Cc1ccc(/C=N/NC(=O)c2cccc(S(=O)(=O)Nc3ccccc3Cl)c2)o1	i	i	i	i	13*
C/C(=N\NC(=S)NCc1ccccc1)c1ccccc1	i	i	i	i	i
CNc1ccc(Br)cc(C(=O)/C=C/c2cc(OC)ccc2OC)c1=O	i	i	i	i	i
COc1ccc(C(=O)/C=C2/C(=O)Nc3ccccc32)cc1OC	i	12*	i	i	i
CCCCn1c(N)c(N(CCOC)C(=O)C2CC(=O)N(Cc3ccc(C)cc3)C2)c(=O)[nH]c1=O (stereo unspecified)	i	i	i	i	i
C[C@H]1[C@H](C)CC[C@]2(C(=O)O)CC[C@]3(C)C(=CC[C@@H]4[C@@]5(C)C[C@@H](O)[C@H](O)C(C)(C)[C@@H]5CC[C@]43C)[C@H]12	i	i	-7.6*	i	i
CC1(C)Oc2ccc3ccc(=O)oc3c2/C(=C/NC2CCCCC2)C1=O	i	i	-7*	i	i
CNC(=O)C(=O)NCC1CCCN1S(=O)(=O)c1cccs1 (stereo unspecified)	i	i	i	i	i
O=C(CSc1nnc(CCCN2C(=O)c3cccc4cccc(c34)C2=O)n1-c1ccccc1)NCCCN1CCOCC1	i	i	i	i	i
Cc1c2ccccc2nc2ccccc12	i	i	i	i	i
O=C(NN1C(=O)/C(=C/c2ccc(O)c(O)c2)SC1=S)c1ccccc1	i	i	i	32*	i
CN(C)c1ccc(/C=C/C(=O)c2cc(Cl)ccc2O)cc1	-6.8*	i	i	i	i
